Compound activity (PubChem)
TRPC4 block = inhibitors of mouse TRPC4 channel; 300,000 tested, 0.39% active; B-score at 10 µM; Q9QUQ5; HEK293 TRPC4beta/mu-opioid, DAMGO-evoked Fluo4 calcium flux; active compounds read low;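 active = B-score over 3 SD under the library average, no early fluorescence shift, positive overall ratio signal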
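Assay system – HEK293 line stably carrying TRPC4beta and mu-opioid receptor · Doses – single dose · Detection – Fluo4 calcium-dye fluorescence, kinetic read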
TRPC6 inhibitor = mouse TRPC6 channel inhibition. AID 2553. HEK293-TRPC6, membrane potential dye, ACh-evoked depolarization; active compounds read low. B-score at 10 µM. 310,000 tested, 1.1% active;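 active = B-score under library mean minus 3 SD, initial fluorescence not abnormally high, positive integrated signal ratio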;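 also: B-score derived from integrated fluorescence ratio over the kinetic read; more negative B-score means stronger inhibition of depolarization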
TRPC4 act = opens the mouse TRPC4 cation channel | HEK293 TRPC4beta/mu-opioid, Fluo4 calcium fluorescence; active compounds read high | B-score at 10 µM | 310,000 tested, 0.49% active;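 active = B-score above 5 SD of library B-scores, and initial fluorescence ratio not above library mean plus 5 SD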;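 also: positive B-score marks a calcium rise read as TRPC4 activation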
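System – HEK293 cells stably co-expressing mouse TRPC4beta and mu-opioid receptor · Signal – Fluo4 calcium-sensitive dye fluorescence, kinetic, 1 Hz baseline · Benchmarks – buffer (low) and maximal DAMGO (high) · Read-out – B score of integrated fluorescence ratio per well · Incubation – dye loading 45 min room temperature, 110 s kinetic read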
TRPC4 potent = allosteric potentiators of mouse TRPC4 channel | Q9QUQ5 | HEK293 TRPC4beta/mu-opioid, DAMGO EC20, Fluo-4 Ca2+ flux; active compounds read high | B-score at 10 µM | 310,000 tested, 0.42% active | AID 2227;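 active = B-score of calcium response area above 5 SD of library B-scores, with initial fluorescence ratio within 5 SD of library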;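 also: B-score of integrated fluorescence ratio over time as area under calcium response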
TRPC6 act = activates the mouse TRPC6 cation channel. Q61143. HEK293-TRPC6 membrane potential dye fluorescence; active compounds read high. B-score at 10 µM. 310,000 tested, 0.13% active. AID 2550;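 active = B-score of the integrated fluorescence ratio above library mean plus 3 SD, and starting fluorescence ratio within library mean plus 5 SD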;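 also: higher score means more depolarization so channel activation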
TRPC4 spec 2 = second selectivity test of TRPC6 inhibitors: effect on mouse TRPC4 | shares compounds with TRPC6 inhibitor | HEK293 TRPC4/MOR, membrane potential dye fluorescence; channel activated by saturating DAMGO dose | inhibition, % at 10 µM | 920 tested, 42% active;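 active = compounds whose fluorescence signal differed from control wells by over 3 SD, either direction, in both duplicate plates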
TRPC4 spec = tests whether TRPC6 inhibitors also affect mouse TRPC4. shares compounds with TRPC6 inhibitor. AID 2777. activity change, negative = inhibition, % at 10 µM. HEK293 TRPC4/mu-opioid, membrane potential fluorescence. 920 tested, 61% active;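 active = rise or fall in signal beyond 3 SD of buffer-only wells in both replicate plates, either sign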;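 also: integrated kinetic ratio of fluorescence range over baseline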
HEK293 MPD ctr 2-1 = parental HEK293 nonspecific activity of TRPC6 inhibitors, second screen | shares compounds with TRPC6 inhibitor | parental HEK293 membrane potential dye fluorescence; maximal acetylcholine challenge after compound addition | signal change vs control, % at 10 µM | 920 tested, 31% active | AID 2779;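 active = membrane potential signal moving either way by over 3 SD of the maximum-effect control, in both duplicate plates, meaning non-specific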
HEK293 MPD ctr-1 = parental HEK293 nonspecific activity of TRPC6 inhibitors; 920 tested, 60% active; parental HEK293 membrane potential dye fluorescence; membrane potential signal change, % at 10 µM; shares compounds with TRPC6 inhibitor; AID 2780;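 active = membrane potential signal shifting up or down by more than 3 SD of buffer-only wells, on both duplicate plates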
HEK293 MPD ctr-2 = checks TRPC6 modulator effects in parental HEK293 cells. shares compounds with TRPC6 inhibitor. 2,400 tested, 51% active. membrane potential dye fluorescence. AID 488924. membrane potential signal change, % at 10 µM;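 active = membrane potential signal moves up or down beyond 5 SD from buffer-only wells, on both duplicate plates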
HEK293 MPD ctr 2-2 = second counter-screen for TRPC6 modulators: effect in parental HEK293 cells; shares compounds with TRPC6 inhibitor; membrane potential dye fluorescence; after compound, maximal acetylcholine stimulation; inhibition, % at 10 µM; 2,400 tested, 14% active; AID 488926;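 active = membrane potential signal drops by more than 5 SD from the mean control signal, in both duplicate plates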;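 also: plate controls were acetylcholine ECmax control wells for no effect and buffer only wells for full effect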
TRPC4/MOR mod = tests whether TRPC6 modulators also affect mouse TRPC4; shares compounds with TRPC6 inhibitor; HEK293 TRPC4/mu-opioid, membrane potential fluorescence; percent change from control (negative = decrease, positive = increase), % at 10 µM; 2,400 tested, 69% active;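 active = membrane potential signal moved up or down beyond 5 SD of buffer control wells, in both duplicate plates, actives on both sides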;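 also: plate controls were assay buffer wells for no effect and DAMGO maximal-effect wells for full effect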
TRPC4 ctr inh 2 = mouse TRPC4 off-target activity of TRPC6 modulators, second screen; shares compounds with TRPC6 inhibitor; HEK293 TRPC4/mu-opioid, membrane potential dye fluorescence; stimulated with maximal-effect DAMGO; inhibition, % at 10 µM; 2,400 tested, 55% active; AID 488928;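 active = drop in membrane potential signal beyond 5 SD of the control wells in both duplicate plates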;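 also: TRPC4 counter screen for TRPC6 hits run under conditions tuned for TRPC6 not TRPC4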
TRPC6 inh conf = confirmation of mouse TRPC6 inhibitors; shares compounds with TRPC6 inhibitor; HEK293-TRPC6, membrane potential dye, ACh-evoked depolarization; inhibition, % at 10 µM; 3,300 tested, 43% active;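 active = fluorescence ratio falls more than 5 SD below the full-stimulation control mean, in both duplicate runs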;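 also: integrated fluorescence ratio of peak minus minimum over baseline after agonist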
TRPC6 act confirm = mouse TRPC6 activator confirmation. activation, % at 10 µM. 2,800 tested, 11% active. HEK293-TRPC6 membrane potential dye fluorescence, FDSS. shares compounds with TRPC6 inhibitor;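 active = ratio signal rise beyond 5 SD above unstimulated control wells' mean, seen in both duplicate runs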;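 also: plate controls were buffer EC0 wells for no effect and acetylcholine ECmax response for full effect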
* = called active by the depositor; i = inactive; nt = not tested or not shown. Compounds with a hit are over-represented: about 2.3% of the library has one in this group of screens.

SMILES	TRPC4 block	TRPC6 inhibitor	TRPC4 act	TRPC4 potent	TRPC6 act	HEK293 MPD ctr-2	HEK293 MPD ctr 2-2	TRPC4/MOR mod	TRPC4 ctr inh 2	TRPC6 inh conf	TRPC6 act confirm	others
Cc1ccc2nc3c(cc(C(=O)NC4CCCC4)c(=N)n3C3CCCCC3)c(=O)n2c1	i	-6.4*	i	i	i	-186%*	i	-32%*	43%*	58%*	i
COc1ccc(N2C(=O)CSC2c2ccccc2F)c(OC)c1 (stereo not given)	i	i	i	i	i	nt	nt	nt	nt	nt	nt
Cc1noc(NS(=O)(=O)c2ccc(NC(=O)COc3ccc(Cl)cc3Cl)cc2)c1C	i	-5.8*	i	i	i	i	i	i	i	i	i
Cc1onc(-c2ccccc2Cl)c1C(=O)Nc1nnc(Cc2ccc(Cl)cc2)s1	i	-6.6*	i	i	i	nt	nt	nt	nt	i	i	TRPC4 spec 2=i;TRPC4 spec=i;HEK293 MPD ctr 2-1=i;HEK293 MPD ctr-1=i
CCC1(C)Cc2c(sc3[nH]c(=S)[nH]c(=S)c23)CO1 (stereo not given)	i	-8.9*	i	i	i	nt	nt	nt	nt	i	i	TRPC4 spec 2=i;TRPC4 spec=i;HEK293 MPD ctr 2-1=i;HEK293 MPD ctr-1=i
COc1cccc(CNC(=O)C2CCCN(S(=O)(=O)c3c(C)[nH]c(=O)[nH]c3=O)C2)c1 (stereo not given)	i	i	i	i	i	nt	nt	nt	nt	nt	nt
O=C(N/N=C/c1c[nH]c2ccccc12)c1cc(Br)ccc1O	i	-6.3*	i	i	i	i	i	i	60%*	44%*	i
O=c1c2ccccc2nc(SCc2ccc([N+](=O)[O-])cc2)n1CCCO	-6*	-5.5*	i	i	i	i	i	i	84%*	i	i
FC(F)Sc1ccc(-n2c(-c3ccc(Cl)cc3)c[n+]3c2CCC3)cc1	i	i	i	i	i	nt	nt	nt	nt	nt	nt
COc1ccc(OC)c(S(=O)(=O)N2CCC(C(=O)N(C)Cc3ccccc3)CC2)c1	i	i	i	i	i	nt	nt	nt	nt	nt	nt
Cc1cc(=O)n2c3ccccc3n(CC(O)CN3CCCCC3)c2c1C#N (stereo not given)	i	-8.3*	i	i	i	nt	nt	nt	nt	63%*	i	TRPC4 spec 2=50%*;TRPC4 spec=-21%*;HEK293 MPD ctr 2-1=i;HEK293 MPD ctr-1=-365%*
NC(=NCCc1c[nH]c2ccccc12)NC(=O)c1ccc(F)cc1	i	-6.5*	i	i	i	i	i	i	54%*	44%*	i
CC(C)(C)C1CCc2c(sc3ncn(N)c(=N)c23)C1 (stereo not given)	i	-6.5*	i	i	i	i	i	-16%*	67%*	46%*	i
Cc1nn(CC(=O)O)c(C)c1C	i	i	i	i	i	nt	nt	nt	nt	nt	nt
CN1CCC(=O)N([C@H](CSc2ccccc2)Cc2ccccc2)CC1	i	i	i	i	i	nt	nt	nt	nt	nt	nt
CCOC(=O)c1cnc2ccc(Cl)cc2c1NCCN(C)C	i	-6.5*	i	i	i	-104%*	i	-18%*	49%*	46%*	i
C(#CCN1CCCC1)CC(c1ccccc1)c1ccccc1	i	-8.6*	i	i	i	nt	nt	nt	nt	i	nt	TRPC4 spec 2=66%*;TRPC4 spec=14%*;HEK293 MPD ctr 2-1=i;HEK293 MPD ctr-1=15%*
COc1ccccc1N1CCN(C(=O)c2sc3ncnc(N4CCN(c5ccccn5)CC4)c3c2C)CC1	i	i	i	i	i	nt	nt	nt	nt	nt	nt
CCN(CC)CCCNc1oc(-c2cccc(Cl)c2)nc1C#N	i	-6.1*	i	i	i	i	i	i	34%*	54%*	i
COc1ccc(NC(=S)N2CCCC(c3nc4ccc(C)cc4[nH]3)C2)cc1 (stereo not given)	i	-6.5*	i	i	i	i	i	i	i	i	i
Cc1ccn2c(Nc3ccc4c(c3)OCO4)c(-c3ccc(O)cc3)nc2c1	i	-7.1*	i	i	i	nt	nt	nt	nt	i	i	TRPC4 spec 2=i;TRPC4 spec=-14%*;HEK293 MPD ctr 2-1=i;HEK293 MPD ctr-1=-154%*
COC(=O)c1ccccc1NC(=O)c1cc[n+](C)cc1	i	-5.8*	i	i	i	-200%*	i	-33%*	i	i	i
COc1ccc(CN2C(=O)CCCc3ccccc32)cc1	i	-5.7*	i	i	i	i	i	i	i	i	i
COc1ccc(NC(=O)CSCC(=O)N(C)CCOc2ccc(Cl)cc2)cc1	i	i	i	i	i	nt	nt	nt	nt	nt	nt
C=C(C)CN(CC)c1nc(N)c2c(N)nc3c(c2c1C#N)CC(=O)N3C12CC3CC(CC(C3)C1)C2	i	i	i	i	i	nt	nt	nt	nt	nt	nt
Cc1csc(CN(C)C(=O)CC2C(=O)NCCN2Cc2ccc(F)cc2Cl)n1 (stereo not given)	i	i	i	i	i	nt	nt	nt	nt	nt	nt
CCc1ccccc1NS(=O)(=O)c1cc2c3c(c1)CCN3C(=O)CC2	i	i	i	i	i	nt	nt	nt	nt	nt	nt
Cc1ccccc1Nc1c(-c2ccncc2)nc2ccc(Br)cn12	i	-7*	i	i	i	-131%*	i	-39%*	94%*	64%*	i
